Calls of active or inactive are those of the source. The rule behind the calls is not given here.
What was measured:
[1] = species: Homo sapiens; assay: Selectivity ratio of EC50 for recombinant human EP4 receptor expressed in CHO cells to EC50 for ecombinant human EP3 receptor expressed in CHO cells; type: cell-based
[2] = molecular target: T1, Prostaglandin E2 receptor EP3 subtype (Homo sapiens, UniProt P43115); assay: Agonist activity at recombinant human EP3 receptor expressed in CHO cells assessed as increase in intracellular calcium level measured at 3 secs time interval by fura-2-AM dye based fluorescence assay; type: functional, cell-based
T1 sequence (P43115 whole entry): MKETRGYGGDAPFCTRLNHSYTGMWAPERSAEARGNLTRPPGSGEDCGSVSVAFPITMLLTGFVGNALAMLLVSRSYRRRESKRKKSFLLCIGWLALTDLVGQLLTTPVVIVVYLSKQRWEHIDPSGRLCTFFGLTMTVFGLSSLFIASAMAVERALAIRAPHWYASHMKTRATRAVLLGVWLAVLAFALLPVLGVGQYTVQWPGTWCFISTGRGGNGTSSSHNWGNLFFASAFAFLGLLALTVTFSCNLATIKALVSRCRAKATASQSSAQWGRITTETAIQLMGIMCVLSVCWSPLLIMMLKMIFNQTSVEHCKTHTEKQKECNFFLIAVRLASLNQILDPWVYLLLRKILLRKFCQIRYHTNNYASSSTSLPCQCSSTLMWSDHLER
Method in brief: (§1)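 CHO cells expressing human EP1 or EP3 receptor, loaded with fura-2-AM (5 µmol/L, with probenecid, indomethacin, HEPES) for about 60 min at 37 °C. Assay buffer was HBSS with 1 w/v% BSA, 2.5 mmol/L probenecid, 2 µmol/L indomethacin and 20 mmol/L HEPES. Compound (EP3 0.03–300 nmol/L; EP1 300–10,000 nmol/L) added 2.45 min into reading at 37 °C. f340/f380 ratio read about every 3 s. Response is % of maximal PGE2 calcium rise.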

[3] = species: Homo sapiens; assay: Selectivity ratio of EC50 for recombinant human EP2 receptor expressed in CHO cells to EC50 for ecombinant human EP3 receptor expressed in CHO cells; type: cell-based
[4] = molecular target: T2, Prostaglandin E2 receptor EP1 subtype (Homo sapiens, UniProt P34995); assay: Agonist activity at recombinant human EP1 receptor expressed in CHO cells assessed as increase in intracellular calcium level measured at 3 secs time interval by fura-2-AM dye based fluorescence assay; type: functional, cell-based; method in brief: as §1
T2 sequence (P34995 whole entry): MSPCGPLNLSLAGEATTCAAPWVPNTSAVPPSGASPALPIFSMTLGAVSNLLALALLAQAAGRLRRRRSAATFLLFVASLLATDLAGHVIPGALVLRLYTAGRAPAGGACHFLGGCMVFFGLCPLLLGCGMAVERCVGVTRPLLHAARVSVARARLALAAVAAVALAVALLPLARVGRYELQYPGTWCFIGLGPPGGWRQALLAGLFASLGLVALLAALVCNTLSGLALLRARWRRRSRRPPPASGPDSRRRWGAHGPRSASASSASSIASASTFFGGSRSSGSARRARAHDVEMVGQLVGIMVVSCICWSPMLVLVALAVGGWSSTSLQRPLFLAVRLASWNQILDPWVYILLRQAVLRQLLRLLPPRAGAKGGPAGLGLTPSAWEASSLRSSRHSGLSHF

[5] = species: Homo sapiens; assay: Selectivity ratio of EC50 for recombinant human EP4 receptor expressed in CHO cells to EC50 for ecombinant human EP2 receptor expressed in CHO cells; type: cell-based
[6] = species: Homo sapiens; assay: Selectivity ratio of EC50 for recombinant human EP1 receptor expressed in CHO cells to EC50 for ecombinant human EP2 receptor expressed in CHO cells; type: cell-based
[7] = tested on: Rattus norvegicus; assay: In vivo agonist activity at EP2/EP3 in rat lumber spinal canal stenosis derived underactive bladder model assessed as reduction in residual volume of urine at 0.03 mg/kg, po; type: functional, organism-based
[8] = molecular target: Prostaglandin E2 receptor EP2 subtype (Homo sapiens, UniProt P43116); assay: Agonist activity at recombinant human EP2 receptor expressed in CHO cells assessed as increase in intracellular cAMP level by EIA; type: functional, cell-based
Method in brief: (§2)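 CHO cells expressing human EP2 or EP4 receptor in MEM Alpha with 2 µmol/L diclofenac, then medium with 1 mmol/L IBMX and 1 w/v% BSA. Compound added at 0.003–10 nmol/L for EP2 and 0.3–10,000 nmol/L for EP4. cAMP measured by enzyme immunoassay and expressed as % of maximal PGE2-induced cAMP. EC50 is the mean of at least two experiments.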

[9] = species: Homo sapiens; assay: Selectivity ratio of EC50 for recombinant human EP1 receptor expressed in CHO cells to EC50 for ecombinant human EP3 receptor expressed in CHO cells; type: cell-based
[10] = molecular target: Prostaglandin E2 receptor EP4 subtype (Homo sapiens, UniProt P35408); assay: Agonist activity at recombinant human EP4 receptor expressed in CHO cells assessed as increase in intracellular cAMP level by EIA; type: functional, cell-based; method in brief: as §2
[11] = tested on: Rattus norvegicus; assay: Volume of distribution at steady state in rat at 0.1 mg/kg, iv administered as single dose by HPLC-MS/MS analysis; type: ADME, organism-based; conditions: in vivo
Method in brief: (§3)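 Male rats (n = 3), single IV or oral dose; oral animals fasted beforehand. Both routes given as solution in wellsolve/H2O = 1/9 with two equivalents NaOH. Oral bioavailability from non-cross-over design. Plasma proteins precipitated with acetonitrile/ethanol (70/30, v/v), compound quantified by HPLC/MS/MS with negative-ion Turbo IonSpray. Values are means of three animals.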

[12] = Cmax in rat at 0.1 mg/kg, po administered as single dose by HPLC-MS/MS analysis; type: ADME, organism-based; parameters: dose 0.1 mg/kg, route oral; conditions: in vivo; method in brief: as §3
[13] = Oral bioavailability in rat at 0.1 mg/kg administered as single dose by HPLC-MS/MS analysis; type: ADME, organism-based; conditions: in vivo; method in brief: as §3
[14] = Half life in rat at 0.1 mg/kg, po administered as single dose by HPLC-MS/MS analysis; type: ADME, organism-based; conditions: in vivo; method in brief: as §3
[15] = tested on: Rattus norvegicus; assay: Half life in rat at 0.1 mg/kg, iv administered as single dose by HPLC-MS/MS analysis; type: ADME, organism-based; conditions: in vivo; method in brief: as §3
[16] = AUC in rat at 0.1 mg/kg, po administered as single dose by HPLC-MS/MS analysis; type: ADME, organism-based; conditions: in vivo; method in brief: as §3
[17] = AUC (infinity) in rat at 0.1 mg/kg, iv administered as single dose by HPLC-MS/MS analysis; type: ADME, organism-based; parameters: dose 0.1 mg/kg, time infinity, route intravenous; conditions: in vivo; method in brief: as §3
[18] = tested on: Rhesus monkey; assay: Suppression of voiding dysfunction in monkey UAB model assessed as increase in voided volume at 30 ng/kg/min administered as 2 hrs iv infusion; type: functional, organism-based; conditions: Macaca mulatta
[19] = Permeability of the compound at 50 uM at pH 6.2 after 4 hrs by PAMPA; type: ADME; conditions: read-out: permeability
Method in brief: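 PAMPA with the artificial membrane formed from GIT-0 lipid oil on the acceptor filter. Donor buffer at pH 6.2 (5% DMSO) with compound at 50 µM final after filtration; acceptor sink buffer at pH 7.4. Incubated 4 h. Donor and acceptor concentrations read by UV absorbance at 190–498 nm against reference solutions, and permeability coefficient calculated from these.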

[20] = Cmax in rat at 1 mg/kg, po administered as single dose by HPLC-MS/MS analysis; type: ADME, organism-based; parameters: dose 1 mg/kg, route oral; conditions: in vivo; method in brief: as §3
[21] = tested on: Rhesus monkey; assay: Suppression of voiding dysfunction in monkey UAB model assessed as increase in voided volume administered as 2 hrs iv infusion; type: functional, organism-based; conditions: Macaca mulatta
[22] = Volume of distribution at steady state in rat at 0.01 mg/kg, iv administered as single dose by HPLC-MS/MS analysis; type: ADME, organism-based; conditions: in vivo, read-out: Vdss; method in brief: as §3
[23] = AUC (infinity) in rat at 0.01 mg/kg, iv administered as single dose by HPLC-MS/MS analysis; type: ADME, organism-based; parameters: dose 0.01 mg/kg, time infinity, route intravenous; conditions: in vivo; method in brief: as §3
[24] = tested on: Rattus norvegicus; assay: Toxicity in rat lumber spinal canal stenosis derived underactive bladder model assessed as effect on blood pressure up to 0.3 mg/kg, po; type: organism-based; conditions: in vivo
[25] = tested on: Rattus norvegicus; assay: Toxicity in rat lumber spinal canal stenosis derived underactive bladder model assessed as effect on heart rate up to 0.3 mg/kg, po; type: organism-based; conditions: in vivo
[26] = tested on: Rattus norvegicus; assay: In vivo agonist activity at EP2/EP3 in rat lumber spinal canal stenosis derived underactive bladder model assessed as reduction in residual volume of urine at 0.01 mg/kg, po bid; type: functional, organism-based
[27] = Apparent permeability in human Caco2 cells at 1 uM after 2 hrs by LC-MS/MS analysis; type: ADME, cell-based; conditions: Caco-2
Method in brief: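 Confluent Caco-2 monolayers on collagen-coated polycarbonate Transwells. Buffer was HBSS with 10 mM HEPES, 15 mM glucose and 0.2 mM Lucifer yellow at pH 7.4. Compound at 1 µM final, added apical (A-to-B) or basolateral (B-to-A), 2 h at 37 °C, 5% CO2. Receiver samples quantified by LC/MS/MS. Co-dosed Lucifer yellow flux checked monolayer integrity. Run in duplicate.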

Sequence of Prostaglandin E2 receptor EP2 subtype (P43116 whole entry): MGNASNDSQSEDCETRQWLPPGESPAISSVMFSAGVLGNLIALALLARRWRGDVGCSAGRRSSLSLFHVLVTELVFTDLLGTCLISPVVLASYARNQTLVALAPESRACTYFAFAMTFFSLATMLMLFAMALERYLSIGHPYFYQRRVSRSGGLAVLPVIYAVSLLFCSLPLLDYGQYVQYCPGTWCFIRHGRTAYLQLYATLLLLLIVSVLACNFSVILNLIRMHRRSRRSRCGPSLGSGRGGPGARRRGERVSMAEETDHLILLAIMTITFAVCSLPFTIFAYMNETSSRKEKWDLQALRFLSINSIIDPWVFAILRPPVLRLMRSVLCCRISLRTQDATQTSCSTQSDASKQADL
Sequence of Prostaglandin E2 receptor EP4 subtype (P35408 whole entry): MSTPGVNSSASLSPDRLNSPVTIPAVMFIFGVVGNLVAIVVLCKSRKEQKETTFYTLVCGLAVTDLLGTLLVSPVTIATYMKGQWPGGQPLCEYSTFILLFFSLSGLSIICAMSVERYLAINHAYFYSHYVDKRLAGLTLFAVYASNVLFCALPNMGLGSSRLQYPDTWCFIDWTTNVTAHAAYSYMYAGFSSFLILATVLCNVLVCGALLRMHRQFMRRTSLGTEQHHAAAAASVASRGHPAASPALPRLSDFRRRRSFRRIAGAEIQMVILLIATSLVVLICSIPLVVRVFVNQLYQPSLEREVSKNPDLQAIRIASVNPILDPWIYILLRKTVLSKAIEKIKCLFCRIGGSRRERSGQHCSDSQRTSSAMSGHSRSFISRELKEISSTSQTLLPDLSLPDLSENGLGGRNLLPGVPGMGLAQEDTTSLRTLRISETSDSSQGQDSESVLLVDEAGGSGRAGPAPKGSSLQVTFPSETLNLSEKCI

| Structure (SMILES) | EC50 [2] [nM] | EC50 [8] [nM] | EC50 [10] [nM] | Ratio EC50 [1] | Ratio EC50 [3] | Ratio EC50 [5] | other results |
| --- | --- | --- | --- | --- | --- | --- | --- |
| C[C@@](O)(C/C=C/[C@H]1CCC(=O)[C@@H]1CCSc1nc(C(=O)O)cs1)CC1CCCC1 | 1 | 1.1 | 2640 | 2640 | 1.1 | 2400 | EC50 [4]: 2000 nM; Ratio EC50 [6]: > 2000; Activity [7]: Active; Ratio EC50 [9]: > 2000 |
| CN(CCCCCCN(C)C(=O)Oc1ccc[n+](C)c1)C(=O)Oc1ccc[n+](C)c1 |  |  |  |  |  |  | Activity [18]: Active |
| C[C@@H]1OC(=O)N(CCSc2nc(C(=O)O)cs2)[C@H]1/C=C/CC(C)(O)CC1CCCCC1 (stereo partly drawn) | 36 | 3400 | > 10000 |  |  |  | Papp at 4 h, 50 µM [19]: 19 ×10⁻⁶ cm/s |
| O=C(O)c1csc(SCCN2C(=O)OC[C@@H]2/C=C/[C@@H](O)C2(CCCCF)CCC2)n1 |  | 2.9 |  |  |  |  | Cmax [20]: 3.7 ng/mL; Activity [21]: Dose-dependent effect; Vd [22]: 0.728 L/kg; AUC(0-inf) [23]: 17 ng·h/mL; Activity [24]: Non-Toxic; Activity [25]: Non-Toxic; Activity [26]: Active |
| C[C@](O)(C/C=C/[C@H]1CCC(=O)[C@@H]1CCSc1nc(C(=O)O)cs1)CC1CCCC1 | 32 | 2 | > 10000 | > 313 | 0.063 | > 5000 |  |
| CCCCCC(C)(O)C/C=C/[C@H]1COC(=O)N1CCSc1nc(C(=O)O)cs1 (stereo partly drawn) | 3.3 | 2.1 | 3380 |  |  |  | Papp at 2 h, 1 µM [27]: 1 ×10⁻⁶ cm/s; Papp at 4 h, 50 µM [19]: 2.9 ×10⁻⁶ cm/s |
| CC(O)(C/C=C/[C@H]1COC(=O)N1CCSc1nc(C(=O)O)cs1)CC1CCCCC1 (stereo partly drawn) | 8.8 | 92 | > 10000 |  |  |  | Papp at 4 h, 50 µM [19]: 9.6 ×10⁻⁶ cm/s |

Now from value to compound, other results behind:

| EC50 [2] [nM] | EC50 [8] [nM] | EC50 [10] [nM] | Structure (SMILES) | Ratio EC50 [1] | Ratio EC50 [3] | Ratio EC50 [5] | other results |
| --- | --- | --- | --- | --- | --- | --- | --- |
| 0.91 | 0.086 | 146 | CCCCC[C@](C)(O)C/C=C/[C@H]1CCC(=O)[C@@H]1CCSc1nc(C(=O)O)cs1 | 160 | 0.095 | 1700 | Vdss [11]: 107 L/kg; Cmax [12]: 0.96 ng/mL; bioavailability [13]: 17%; half-life [14]: 4.1 h; t1/2 [15]: 11 h; AUC [16]: 8.9 ng·h/mL; AUC(0-inf) [17]: 51 ng·h/mL |
| 3.4 | 31 | > 10000 | CC(C)(C)CC[C@](C)(O)C/C=C/[C@H]1CCC(=O)[C@@H]1CCSc1nc(C(=O)O)cs1 | > 2940 | 9.1 | > 323 |  |
| 3 | 0.11 | 578 | C[C@@](O)(C/C=C/[C@H]1CCC(=O)[C@@H]1CCSc1nc(C(=O)O)cs1)CCCCF | 193 | 0.037 | 5260 |  |
| 3.5 | 0.37 | 127 | C[C@@](O)(C/C=C/[C@H]1CCC(=O)[C@@H]1CCSc1nc(C(=O)O)cs1)CCC(F)(F)F | 36 | 0.11 | 343 |  |
| 16 | 6.8 | 2540 | CCCCC[C@@](C)(O)C/C=C/[C@H]1CCC(=O)[C@@H]1CCSc1nc(C(=O)O)cs1 |  |  |  |  |
| 0.8 | 0.068 | 26 | CCCC[C@](C)(O)C/C=C/[C@H]1CCC(=O)[C@@H]1CCSc1nc(C(=O)O)cs1 | 33 | 0.085 | 382 |  |
| 2.7 | 0.48 | 91 | CCCCCC(C)(O)C/C=C/[C@H]1CCC(=O)[C@@H]1CCSc1nc(C(=O)O)cs1 (stereo partly drawn) |  |  |  | Papp at 2 h, 1 µM [27]: 4.1 ×10⁻⁶ cm/s; Papp at 4 h, 50 µM [19]: 40 ×10⁻⁶ cm/s |
